What was measured:
[1] = target: Myosin light chain kinase, smooth muscle (Homo sapiens) (UniProt Q15746); assay: Competitive binding affinity to MLCK (unknown origin) at 10 uM in presence of ATP relative to control
[2] = target: Casein kinase I isoform delta (Homo sapiens) (UniProt P48730); assay: Competitive binding affinity to CSNK1D (unknown origin) at 10 uM in presence of ATP relative to control
[3] = target: Macrophage colony-stimulating factor 1 receptor (Homo sapiens) (UniProt P07333); assay: Competitive binding affinity to CSF1R (unknown origin) at 10 uM in presence of ATP relative to control
Summary of the method: (§1)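 In vitro ATP-site competition binding assay across a diverse panel of 128 kinases, with each compound tested at a single concentration. Kinase binding is expressed relative to control.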

[4] = target: Ribosomal protein S6 kinase alpha-6 (Homo sapiens) (UniProt Q9UK32); assay: Competitive binding affinity to RPS6KA6 kinase domain 2 (unknown origin) at 10 uM in presence of ATP relative to control
[5] = system: Mast/stem cell growth factor receptor Kit (Homo sapiens), P10721 [D816V]; assay: Competitive binding affinity to KIT D816V mutant (unknown origin) at 10 uM in presence of ATP relative to control
[6] = system: Receptor-type tyrosine-protein kinase FLT3 (Homo sapiens), P36888 [UNDEFINED MUTATION]; assay: Competitive binding affinity to FLT3 ITD mutant (unknown origin) at 10 uM in presence of ATP relative to control
[7] = target: Dual specificity mitogen-activated protein kinase kinase 1 (Homo sapiens) (UniProt Q02750); assay: Competitive binding affinity to MEK1 (unknown origin) at 10 uM in presence of ATP relative to control
[8] = target: Dual specificity testis-specific protein kinase 1 (Homo sapiens) (UniProt Q15569); assay: Competitive binding affinity to TESK1 (unknown origin) at 10 uM in presence of ATP relative to control
Homo sapiens = species: Homo sapiens; assay: Competitive binding affinity to EGFR L747 to E749 deletion mutant, A750P mutant (unknown origin) at 10 uM in presence of ATP relative to control
[9] = target: 5'-AMP-activated protein kinase catalytic subunit alpha-2 (Homo sapiens) (UniProt P54646); assay: Competitive binding affinity to AMPKalpha2 (unknown origin) at 10 uM in presence of ATP relative to control; summary of the method: as §1
[10] = target: RAC-gamma serine/threonine-protein kinase (Homo sapiens) (UniProt Q9Y243); assay: Competitive binding affinity to AKT3 (unknown origin) at 10 uM in presence of ATP relative to control
[11] = target: T1, NUAK family SNF1-like kinase 2 (Homo sapiens) (UniProt Q9H093); assay: Competitive binding affinity to SNARK (unknown origin) at 10 uM in presence of ATP relative to control
T1 sequence (whole entry): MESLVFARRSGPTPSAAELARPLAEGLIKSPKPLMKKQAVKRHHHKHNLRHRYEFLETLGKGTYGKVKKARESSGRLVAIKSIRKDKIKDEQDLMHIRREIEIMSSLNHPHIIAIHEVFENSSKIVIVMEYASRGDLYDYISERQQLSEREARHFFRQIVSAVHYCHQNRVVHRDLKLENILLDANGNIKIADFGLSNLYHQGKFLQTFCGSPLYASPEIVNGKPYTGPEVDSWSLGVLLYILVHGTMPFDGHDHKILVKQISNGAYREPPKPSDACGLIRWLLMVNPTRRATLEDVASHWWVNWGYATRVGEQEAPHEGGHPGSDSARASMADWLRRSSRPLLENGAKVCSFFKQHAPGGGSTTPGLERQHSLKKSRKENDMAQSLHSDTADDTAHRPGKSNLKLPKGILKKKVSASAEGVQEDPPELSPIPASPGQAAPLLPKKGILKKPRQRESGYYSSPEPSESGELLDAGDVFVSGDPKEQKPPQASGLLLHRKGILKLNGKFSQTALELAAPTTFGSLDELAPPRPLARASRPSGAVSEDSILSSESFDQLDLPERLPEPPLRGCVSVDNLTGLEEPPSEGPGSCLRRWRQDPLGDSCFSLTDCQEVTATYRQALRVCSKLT

[12] = target: Tyrosine-protein kinase receptor Tie-1 (Homo sapiens) (UniProt P35590); assay: Competitive binding affinity to TIE1 (unknown origin) at 10 uM in presence of ATP relative to control
[13] = target: T2, Cyclin-dependent kinase 11A (Homo sapiens) (UniProt Q9UQ88); assay: Competitive binding affinity to CDC2L2 (unknown origin) at 10 uM in presence of ATP relative to control
T2 sequence (whole entry): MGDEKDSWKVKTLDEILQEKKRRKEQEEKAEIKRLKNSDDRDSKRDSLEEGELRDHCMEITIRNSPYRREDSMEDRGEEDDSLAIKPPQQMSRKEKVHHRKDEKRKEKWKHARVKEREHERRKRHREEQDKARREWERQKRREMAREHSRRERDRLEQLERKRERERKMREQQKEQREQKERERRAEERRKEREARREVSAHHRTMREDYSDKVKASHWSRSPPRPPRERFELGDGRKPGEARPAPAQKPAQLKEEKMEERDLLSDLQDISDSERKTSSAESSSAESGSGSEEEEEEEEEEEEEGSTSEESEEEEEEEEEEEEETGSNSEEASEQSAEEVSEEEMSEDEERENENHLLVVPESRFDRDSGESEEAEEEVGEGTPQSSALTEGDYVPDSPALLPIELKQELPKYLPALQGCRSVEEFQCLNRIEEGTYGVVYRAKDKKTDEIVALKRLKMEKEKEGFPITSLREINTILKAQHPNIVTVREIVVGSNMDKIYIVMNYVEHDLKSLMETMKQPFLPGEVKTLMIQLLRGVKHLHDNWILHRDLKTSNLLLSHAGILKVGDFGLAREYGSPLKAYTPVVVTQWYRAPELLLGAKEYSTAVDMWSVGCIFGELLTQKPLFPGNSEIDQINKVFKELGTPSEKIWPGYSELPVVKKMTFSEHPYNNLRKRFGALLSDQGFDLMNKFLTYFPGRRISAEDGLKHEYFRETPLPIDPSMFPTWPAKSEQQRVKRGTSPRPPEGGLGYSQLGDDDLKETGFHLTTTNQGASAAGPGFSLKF
Summary of the method: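 In vitro ATP-site competition binding format, run as one member of a diverse 128-kinase profiling panel. Each compound was tested at a single concentration across the whole panel.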

[14] = target: Cyclin-dependent kinase 9 (Homo sapiens) (UniProt P50750); assay: Competitive binding affinity to CDK9 (unknown origin) at 10 uM in presence of ATP relative to control
[15] = system: Tyrosine-protein kinase ABL1 (Homo sapiens), P00519 [E255K]; assay: Competitive binding affinity to ABL1 E255K mutant (unknown origin) at 10 uM in presence of ATP relative to control
Tyrosine-protein kinase ABL1 (Homo sapiens), P00519 [E255K], sequence (P00519 whole entry E255K): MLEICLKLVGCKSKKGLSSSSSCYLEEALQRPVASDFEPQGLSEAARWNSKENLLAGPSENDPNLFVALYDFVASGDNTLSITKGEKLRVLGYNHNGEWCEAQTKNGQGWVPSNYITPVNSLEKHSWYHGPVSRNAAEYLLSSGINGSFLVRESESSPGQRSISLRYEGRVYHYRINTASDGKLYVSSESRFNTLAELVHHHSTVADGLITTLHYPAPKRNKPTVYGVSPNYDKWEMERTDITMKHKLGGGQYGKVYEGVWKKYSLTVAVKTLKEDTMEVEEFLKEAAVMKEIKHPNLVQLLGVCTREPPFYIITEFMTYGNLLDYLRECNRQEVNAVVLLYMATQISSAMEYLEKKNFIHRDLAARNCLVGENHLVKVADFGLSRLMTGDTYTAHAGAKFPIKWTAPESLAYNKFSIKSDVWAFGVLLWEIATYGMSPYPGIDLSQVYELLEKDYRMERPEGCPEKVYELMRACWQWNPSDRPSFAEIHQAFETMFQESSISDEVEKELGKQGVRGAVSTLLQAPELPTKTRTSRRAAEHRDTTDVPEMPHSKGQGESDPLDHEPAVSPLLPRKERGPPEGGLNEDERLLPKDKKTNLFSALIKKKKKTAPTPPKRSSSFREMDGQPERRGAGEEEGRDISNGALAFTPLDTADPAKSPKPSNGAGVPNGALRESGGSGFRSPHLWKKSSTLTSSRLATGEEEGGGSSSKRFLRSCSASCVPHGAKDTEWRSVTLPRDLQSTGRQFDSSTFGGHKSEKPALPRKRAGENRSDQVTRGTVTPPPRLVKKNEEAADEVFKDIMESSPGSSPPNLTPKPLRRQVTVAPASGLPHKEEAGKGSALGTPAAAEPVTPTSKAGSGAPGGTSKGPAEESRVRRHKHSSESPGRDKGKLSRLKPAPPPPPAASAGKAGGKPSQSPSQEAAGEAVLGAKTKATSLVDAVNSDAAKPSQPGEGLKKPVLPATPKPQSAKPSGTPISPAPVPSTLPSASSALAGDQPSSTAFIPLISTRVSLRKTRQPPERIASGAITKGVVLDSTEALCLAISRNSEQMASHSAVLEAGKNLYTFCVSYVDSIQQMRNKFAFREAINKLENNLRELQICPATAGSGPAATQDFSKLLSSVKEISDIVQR

RAC-gamma serine/threonine-protein kinase (Homo sapiens), sequence (Q9Y243 whole entry): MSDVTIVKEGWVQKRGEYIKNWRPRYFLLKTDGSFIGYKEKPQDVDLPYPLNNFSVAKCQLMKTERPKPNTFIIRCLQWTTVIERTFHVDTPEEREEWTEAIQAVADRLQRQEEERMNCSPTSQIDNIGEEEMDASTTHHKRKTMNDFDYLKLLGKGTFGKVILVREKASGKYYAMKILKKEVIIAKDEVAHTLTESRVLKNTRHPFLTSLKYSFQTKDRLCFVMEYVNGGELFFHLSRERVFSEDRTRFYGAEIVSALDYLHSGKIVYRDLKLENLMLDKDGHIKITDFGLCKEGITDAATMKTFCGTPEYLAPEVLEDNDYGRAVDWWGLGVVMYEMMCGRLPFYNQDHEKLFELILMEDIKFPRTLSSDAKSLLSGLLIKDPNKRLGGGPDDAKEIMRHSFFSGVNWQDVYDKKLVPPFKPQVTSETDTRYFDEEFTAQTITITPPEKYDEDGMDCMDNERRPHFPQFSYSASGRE
Mast/stem cell growth factor receptor Kit (Homo sapiens), P10721 [D816V], sequence (P10721 whole entry D816V): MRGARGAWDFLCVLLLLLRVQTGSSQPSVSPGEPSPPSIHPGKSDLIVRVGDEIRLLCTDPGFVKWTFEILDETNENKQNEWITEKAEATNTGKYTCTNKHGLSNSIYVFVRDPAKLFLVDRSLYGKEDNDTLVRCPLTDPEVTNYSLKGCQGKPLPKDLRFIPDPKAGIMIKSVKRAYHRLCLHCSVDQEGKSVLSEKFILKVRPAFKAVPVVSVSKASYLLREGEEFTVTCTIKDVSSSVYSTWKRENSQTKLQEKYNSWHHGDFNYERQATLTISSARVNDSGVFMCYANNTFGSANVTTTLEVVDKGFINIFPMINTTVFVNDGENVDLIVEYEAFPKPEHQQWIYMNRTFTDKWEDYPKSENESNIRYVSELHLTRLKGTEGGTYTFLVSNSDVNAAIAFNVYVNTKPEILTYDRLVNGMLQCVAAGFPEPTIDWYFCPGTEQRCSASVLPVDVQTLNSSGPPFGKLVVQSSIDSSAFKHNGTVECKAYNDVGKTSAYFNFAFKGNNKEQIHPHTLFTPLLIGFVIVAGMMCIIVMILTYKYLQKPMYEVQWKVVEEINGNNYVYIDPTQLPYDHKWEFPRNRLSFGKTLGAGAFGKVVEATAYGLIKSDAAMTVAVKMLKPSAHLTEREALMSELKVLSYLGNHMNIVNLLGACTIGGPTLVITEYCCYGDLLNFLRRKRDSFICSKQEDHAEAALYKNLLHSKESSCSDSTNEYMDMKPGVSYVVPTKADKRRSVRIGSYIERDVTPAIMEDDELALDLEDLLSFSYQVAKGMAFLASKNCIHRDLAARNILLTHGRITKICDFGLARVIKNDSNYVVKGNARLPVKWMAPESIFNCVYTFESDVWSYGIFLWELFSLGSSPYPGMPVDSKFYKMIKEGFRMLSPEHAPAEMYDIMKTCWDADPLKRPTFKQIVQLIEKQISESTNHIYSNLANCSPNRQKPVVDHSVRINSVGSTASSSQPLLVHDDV
Casein kinase I isoform delta (Homo sapiens), sequence (P48730 whole entry, looked up, canonical isoform): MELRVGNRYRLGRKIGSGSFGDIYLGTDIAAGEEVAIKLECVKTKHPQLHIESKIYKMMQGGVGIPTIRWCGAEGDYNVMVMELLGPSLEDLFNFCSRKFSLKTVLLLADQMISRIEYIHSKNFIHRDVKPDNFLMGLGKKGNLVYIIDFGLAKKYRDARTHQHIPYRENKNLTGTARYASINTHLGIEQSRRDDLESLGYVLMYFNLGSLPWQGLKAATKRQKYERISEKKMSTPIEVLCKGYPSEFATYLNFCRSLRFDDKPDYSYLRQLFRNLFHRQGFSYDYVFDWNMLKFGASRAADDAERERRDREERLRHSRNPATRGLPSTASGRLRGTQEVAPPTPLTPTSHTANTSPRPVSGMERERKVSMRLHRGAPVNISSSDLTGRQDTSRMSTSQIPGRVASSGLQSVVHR
Macrophage colony-stimulating factor 1 receptor (Homo sapiens), sequence (P07333 whole entry): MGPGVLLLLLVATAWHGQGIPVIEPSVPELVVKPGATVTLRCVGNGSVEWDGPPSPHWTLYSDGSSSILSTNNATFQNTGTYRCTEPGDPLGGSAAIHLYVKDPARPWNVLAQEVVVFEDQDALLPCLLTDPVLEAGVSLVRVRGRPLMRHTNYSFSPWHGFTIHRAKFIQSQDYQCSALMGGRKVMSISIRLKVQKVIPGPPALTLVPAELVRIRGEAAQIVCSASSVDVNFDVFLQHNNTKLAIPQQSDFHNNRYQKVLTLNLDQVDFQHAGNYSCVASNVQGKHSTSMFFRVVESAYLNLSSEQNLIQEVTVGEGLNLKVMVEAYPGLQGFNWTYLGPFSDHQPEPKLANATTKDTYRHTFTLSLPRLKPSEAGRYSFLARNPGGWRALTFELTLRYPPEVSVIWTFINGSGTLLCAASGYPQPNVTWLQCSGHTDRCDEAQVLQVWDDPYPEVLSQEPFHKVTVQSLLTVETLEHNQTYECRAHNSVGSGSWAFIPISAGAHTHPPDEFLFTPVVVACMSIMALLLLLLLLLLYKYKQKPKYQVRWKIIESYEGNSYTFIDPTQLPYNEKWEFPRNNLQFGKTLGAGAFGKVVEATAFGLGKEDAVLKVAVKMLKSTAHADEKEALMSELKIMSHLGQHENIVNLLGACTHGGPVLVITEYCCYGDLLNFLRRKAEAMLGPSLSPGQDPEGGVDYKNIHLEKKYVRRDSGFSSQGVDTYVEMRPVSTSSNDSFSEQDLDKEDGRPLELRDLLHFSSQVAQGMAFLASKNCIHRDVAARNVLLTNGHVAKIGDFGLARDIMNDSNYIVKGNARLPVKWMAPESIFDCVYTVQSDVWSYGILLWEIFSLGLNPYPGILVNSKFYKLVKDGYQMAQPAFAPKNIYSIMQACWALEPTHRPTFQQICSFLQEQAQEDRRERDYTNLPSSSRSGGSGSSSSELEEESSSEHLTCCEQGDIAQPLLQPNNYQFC
Cyclin-dependent kinase 9 (Homo sapiens), sequence (P50750 whole entry): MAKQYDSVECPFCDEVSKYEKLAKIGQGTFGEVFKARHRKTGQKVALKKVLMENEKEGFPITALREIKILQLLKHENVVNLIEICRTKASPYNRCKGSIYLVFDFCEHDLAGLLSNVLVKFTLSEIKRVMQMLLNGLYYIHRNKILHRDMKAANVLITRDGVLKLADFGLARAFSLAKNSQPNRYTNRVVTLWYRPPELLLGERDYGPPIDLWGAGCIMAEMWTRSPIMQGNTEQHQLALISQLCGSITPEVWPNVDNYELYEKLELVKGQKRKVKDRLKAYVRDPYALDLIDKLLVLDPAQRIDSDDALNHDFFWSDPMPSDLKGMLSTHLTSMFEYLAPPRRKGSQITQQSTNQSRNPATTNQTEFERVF
Dual specificity mitogen-activated protein kinase kinase 1 (Homo sapiens), sequence (Q02750 whole entry): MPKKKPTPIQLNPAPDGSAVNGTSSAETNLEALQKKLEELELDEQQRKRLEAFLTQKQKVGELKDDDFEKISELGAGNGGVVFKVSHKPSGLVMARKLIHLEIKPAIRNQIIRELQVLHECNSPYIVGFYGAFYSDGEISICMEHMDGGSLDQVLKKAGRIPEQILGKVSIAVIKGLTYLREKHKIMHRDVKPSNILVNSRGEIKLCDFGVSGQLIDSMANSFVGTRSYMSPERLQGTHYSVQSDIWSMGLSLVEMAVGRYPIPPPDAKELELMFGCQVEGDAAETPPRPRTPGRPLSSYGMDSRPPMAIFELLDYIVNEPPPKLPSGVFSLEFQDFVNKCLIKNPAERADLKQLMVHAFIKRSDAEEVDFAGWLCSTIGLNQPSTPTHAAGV

| inhibition [1] | inhibition [2] | inhibition [3] | inhibition [4] | inhibition [5] | inhibition [6] | inhibition [7] | inhibition [8] | inhibition (Homo sapiens) | inhibition [9] | inhibition [10] | inhibition [11] | inhibition [12] | inhibition [13] | inhibition [14] | inhibition [15] | SMILES |
| --- | --- | --- | --- | --- | --- | --- | --- | --- | --- | --- | --- | --- | --- | --- | --- | --- |
| 88% | 100% | < 50% | 100% | 98% | 98% | < 50% | < 50% | < 50% | 74% | < 50% | 94% | < 50% | 100% | 96% | < 50% | O[C@H]1CC[C@H](Nc2nccc(-n3nnc4ccccc43)n2)CC1 |
|  |  |  |  |  |  |  |  |  |  |  | > 85% |  | > 85% |  |  | CS(=O)(=O)CCCOc1cccc2c1ccn2-c1ccnc(N[C@H]2CC[C@H](C(=O)N3CCC(O)CC3)CC2)n1 |
| < 50% | 96% | 74% | 100% | 63% | 100% | < 50% | 82% | < 50% | < 50% | < 50% | 78% | < 50% | 97% | 82% | < 50% | O[C@H]1CC[C@H](Nc2nccc(-n3ncc4ccccc43)n2)CC1 |
|  | 100% | 97% |  | 94% | 100% |  | 98% | < 50% | 89% | < 50% |  |  |  |  | < 50% | O[C@H]1CC[C@H](Nc2nccc(-c3n[nH]c4ccccc34)n2)CC1 |
| 65% | 91% | < 50% | 84% | < 50% | < 50% | < 50% | 82% | < 50% | < 50% | < 50% | < 50% | < 50% | 95% | 85% | < 50% | O[C@H]1CC[C@H](Nc2nccc(-n3ccc4ccccc43)n2)CC1 |

From ChEMBL document CHEMBL2424622, “Development of amino-pyrimidine inhibitors of c-Jun N-terminal kinase (JNK): kinase profiling guided optimization of a 1,2,3-benzotriazole lead” (Bioorg Med Chem Lett, 2013)
